# Article PMC2175342 (Nucleic Acids Research, 2007)
# Read-outs that look alike come from different tables or passages of the source.
# Columns and labels:
# HeLa cell telomerase [1] = target: T1, HeLa cell telomerase (Homo sapiens, UniProt O14746); assay: Semi-quantitative telomerase assay based on the 'stretch PCR' method; type: biochemical; conditions: for Km: natural dNTP substrate, Lineweaver–Burk plot analyses
# HeLa cell telomerase [2] = target: T1, HeLa cell telomerase; conditions: cited from earlier work
# [3] = system: telomerase from human leukemia cells and HeLa cells; conditions: cited from earlier work
# [4] = system: immortalized human B- and T-cell lines; conditions: cited from earlier work
# cherry salmon telomerase = assay: Primer extension assay; type: biochemical; conditions: 18-mer (TTAGGG)3 primer, 5 or 20 µM analog
# Summary of the method: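 Telomerase was partially purified from immature cherry salmon testis (DEAE-cellulose, 70% ammonium sulfate, dialysis). It extended 2 µM (TTAGGG)3 in Tris–HOAc pH 8.5, KOAc, 1 mM MgCl2, 1 mM DTT and 5 µM [α-32P]dTTP. Either 200 µM dATP with 0/5 µM dGTP plus 0/5/20 µM dGTP-analog, or 200 µM dGTP with 0/5 µM dATP plus 0/5/20 µM dATP-analog. Run 1 h at 25°C, then RNase A/proteinase K, 20% PAGE–7 M urea, phosphorimaging.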
# T1 sequence (O14746 whole entry): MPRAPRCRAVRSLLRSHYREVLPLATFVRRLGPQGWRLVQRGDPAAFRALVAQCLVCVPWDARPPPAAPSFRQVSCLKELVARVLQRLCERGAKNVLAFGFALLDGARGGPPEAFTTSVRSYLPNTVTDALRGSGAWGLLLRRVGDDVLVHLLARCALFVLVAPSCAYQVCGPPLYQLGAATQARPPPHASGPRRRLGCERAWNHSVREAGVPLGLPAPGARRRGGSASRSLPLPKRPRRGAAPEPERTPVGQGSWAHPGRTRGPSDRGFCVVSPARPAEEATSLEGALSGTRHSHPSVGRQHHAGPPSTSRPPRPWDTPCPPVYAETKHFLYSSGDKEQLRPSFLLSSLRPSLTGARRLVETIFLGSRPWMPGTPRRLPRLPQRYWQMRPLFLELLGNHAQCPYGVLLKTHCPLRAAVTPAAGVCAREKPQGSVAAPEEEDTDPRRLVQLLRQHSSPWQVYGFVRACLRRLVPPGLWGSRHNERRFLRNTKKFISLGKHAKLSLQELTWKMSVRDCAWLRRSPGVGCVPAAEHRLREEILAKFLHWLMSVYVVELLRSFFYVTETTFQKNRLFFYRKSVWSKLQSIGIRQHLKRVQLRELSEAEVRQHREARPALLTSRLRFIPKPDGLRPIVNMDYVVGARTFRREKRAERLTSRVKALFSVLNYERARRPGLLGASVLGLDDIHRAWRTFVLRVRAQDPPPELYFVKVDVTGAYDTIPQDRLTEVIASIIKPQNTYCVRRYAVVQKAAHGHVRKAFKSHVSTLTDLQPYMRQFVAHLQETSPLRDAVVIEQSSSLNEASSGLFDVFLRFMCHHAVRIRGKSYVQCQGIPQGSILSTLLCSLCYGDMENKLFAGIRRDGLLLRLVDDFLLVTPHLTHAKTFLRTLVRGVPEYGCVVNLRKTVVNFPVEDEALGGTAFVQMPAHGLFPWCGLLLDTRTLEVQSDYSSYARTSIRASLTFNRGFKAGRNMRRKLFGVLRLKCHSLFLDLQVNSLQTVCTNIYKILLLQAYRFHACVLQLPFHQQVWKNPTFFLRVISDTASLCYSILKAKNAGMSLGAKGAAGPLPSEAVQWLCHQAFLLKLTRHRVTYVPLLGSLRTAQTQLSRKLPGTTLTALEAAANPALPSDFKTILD
# T1 sequence (O60832 whole entry partner): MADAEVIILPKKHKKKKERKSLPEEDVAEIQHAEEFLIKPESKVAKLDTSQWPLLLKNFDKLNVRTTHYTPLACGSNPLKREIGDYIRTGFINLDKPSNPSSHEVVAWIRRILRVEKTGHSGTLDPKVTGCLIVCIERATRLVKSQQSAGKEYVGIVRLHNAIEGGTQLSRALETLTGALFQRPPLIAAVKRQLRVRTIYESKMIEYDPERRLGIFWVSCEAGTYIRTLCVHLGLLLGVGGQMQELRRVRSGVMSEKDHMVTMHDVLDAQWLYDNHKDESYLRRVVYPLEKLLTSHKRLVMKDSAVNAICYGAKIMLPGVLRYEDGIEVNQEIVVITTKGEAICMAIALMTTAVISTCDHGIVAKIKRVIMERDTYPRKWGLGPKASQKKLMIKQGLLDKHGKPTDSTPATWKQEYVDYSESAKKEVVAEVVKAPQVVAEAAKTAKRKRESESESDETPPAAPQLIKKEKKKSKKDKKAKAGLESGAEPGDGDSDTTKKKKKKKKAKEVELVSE
# T1 sequence (Q9NX24 whole entry partner): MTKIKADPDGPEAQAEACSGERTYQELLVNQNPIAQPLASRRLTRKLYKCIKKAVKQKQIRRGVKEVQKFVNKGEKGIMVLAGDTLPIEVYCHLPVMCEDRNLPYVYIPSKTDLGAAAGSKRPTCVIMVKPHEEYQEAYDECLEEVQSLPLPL
# T1 sequence (Q9NPE3 whole entry partner): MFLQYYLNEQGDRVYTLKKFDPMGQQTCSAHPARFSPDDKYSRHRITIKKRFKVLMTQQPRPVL
# T1 sequence (Q9NY12 whole entry partner): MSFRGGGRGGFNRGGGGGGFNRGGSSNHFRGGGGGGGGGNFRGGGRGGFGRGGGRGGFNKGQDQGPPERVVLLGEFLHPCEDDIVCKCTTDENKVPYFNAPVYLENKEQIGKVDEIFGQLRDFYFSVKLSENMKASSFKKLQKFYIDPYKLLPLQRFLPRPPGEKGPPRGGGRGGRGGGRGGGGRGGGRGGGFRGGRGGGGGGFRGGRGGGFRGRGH
# T1 sequence (Q9BUR4 whole entry partner): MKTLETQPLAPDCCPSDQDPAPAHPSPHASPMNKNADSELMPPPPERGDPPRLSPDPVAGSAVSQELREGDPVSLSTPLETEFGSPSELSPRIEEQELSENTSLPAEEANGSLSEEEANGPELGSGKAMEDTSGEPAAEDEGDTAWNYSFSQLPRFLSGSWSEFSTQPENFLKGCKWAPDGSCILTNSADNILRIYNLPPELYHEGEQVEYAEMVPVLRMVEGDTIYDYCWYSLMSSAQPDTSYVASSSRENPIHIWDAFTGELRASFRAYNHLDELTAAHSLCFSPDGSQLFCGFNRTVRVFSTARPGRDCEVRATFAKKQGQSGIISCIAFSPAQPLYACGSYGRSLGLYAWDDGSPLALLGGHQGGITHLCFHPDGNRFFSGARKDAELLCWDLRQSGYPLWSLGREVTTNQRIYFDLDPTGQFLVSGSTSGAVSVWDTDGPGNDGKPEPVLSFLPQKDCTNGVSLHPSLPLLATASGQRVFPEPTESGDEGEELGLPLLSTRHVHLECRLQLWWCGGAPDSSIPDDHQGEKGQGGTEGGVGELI
structure (smiles),measurement,setting,value
"Cc1cn([C@H]2C[C@H](N=[N+]=[N-])[C@@H](COP(=O)(O)OP(=O)(O)OP(=O)(O)O)O2)c(=O)[nH]c1=O [AZTTP, 3′-Azido-3′-deoxythymidine 5′-triphosphate]",Ki,HeLa cell telomerase [1],15000 nM
same,inhibitory effects on human telomerase,HeLa cell telomerase [1]; Figure 2B,weak
same,inhibition mode,"HeLa cell telomerase [1]; Lineweaver–Burk plots, versus the corresponding dNTP",nearly competitive
"Nc1nc2c(ncn2[C@@H]2O[C@H](COP(=O)(O)OP(=O)(O)OP(=O)(O)O)[C@@H](O)[C@@H]2O)c(=O)[nH]1 [araGTP, 9-β-D-Arabinofuranosylguanine 5′-triphosphate]",Ki,HeLa cell telomerase [2],1200 nM
Nc1ncnc2c1ncn2[C@H]1C[C@H](O)[C@@H](COP(=O)(O)OP(=O)(O)OP(=O)(O)O)O1 [dATP],Km,HeLa cell telomerase [1],0.97 ± 0.31 µM
Nc1nc2c(ncn2[C@H]2C[C@H](O)[C@@H](COP(=O)(O)OP(=O)(O)OP(=O)(O)O)O2)c(=O)[nH]1 [dGTP],Km,HeLa cell telomerase [1],8.2 ± 2.1 µM
same,Km,[3],8 to 12 µM
Cc1cn([C@H]2C[C@H](O)[C@@H](COP(=O)(O)OP(=O)(O)OP(=O)(O)O)O2)c(=O)[nH]c1=O [dTTP],Km,HeLa cell telomerase [1],7.9 ± 1.8 µM
same,Km,[3],8 to 12 µM
"Nc1nc2c(ncn2[C@H]2CC[C@@H](CO)O2)c(=O)[nH]1 [ddG, 2′,3′-dideoxyguanosine]",telomere DNA shortening,"[4]; 10 µM, long-term treatment",reproducible progressive telomere DNA shortening
same,effects on cell population doubling rates or morphology,[4],did not have observable effects
Nc1nc2c(ncn2[C@H]2CC[C@@H](COP(=O)(O)OP(=O)(O)OP(=O)(O)O)O2)c(=O)[nH]1 [ddGTP],Ki,HeLa cell telomerase [2],650 nM
same,primer extension product with analog instead of dGTP or dATP,cherry salmon telomerase,distinct 22-mer product
